Key:
Format in all cases: cell-based
Hsp27 phosphorylation = experiment: Western blot of Hsp27 phosphorylation; details: SB203580 0.25-8 µM for 2 h, then EV-A71 MOI 10 for 6 h, RD cells (Fig 1A)
Procedure, shortened: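 RD cells were pre-treated 2 h with test peptide or small-molecule test compound (0–8 µM), then infected with EV-A71 at MOI 10 for 6 h. Cells were lysed in NP-40 buffer, assayed by Bradford, and 20 μg protein was run on 12% SDS-PAGE/PVDF. Blots were probed with phospho-Ser15/78/82 Hsp27 antibodies and HRP secondaries (1 h) and read by chemiluminescence. Loading controls were GAPDH for the compound and β-actin for peptides; peptide blots were quantified by densitometry.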

[1] = system: Hsp27/hnRNP A1 relocalization; details: for redistribution of Hsp27 and hnRNP A1 in EV-A71-infected RD cells: peptide 25 μM for 2 h, then EV-A71 MOI 40 for 6 h (Fig 7C-E, S7C-E)
Procedure, shortened: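 RD cells on coverslips were pretreated 2 h with the test compound, then infected with EV-A71 at MOI 40 for 6 h. Cells were fixed in 4% paraformaldehyde for 20 min, permeabilised in 0.5% Triton X-100 for 15 min and blocked in 5% BSA for 2 h. They were stained with anti-Hsp27/anti-hnRNP A1 and Alexa Fluor 488/594 secondaries, with DAPI or Hoechst nuclei, and imaged by confocal. M1 coefficient gave overlap with nuclear stain.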

[2] = system: Hsp27 nuclear translocation / hnRNP A1 cytosol translocation; experiment: Nuclear/cytosol fraction assay upon EV-A71 infection; details: 0, 2, 4, 8 µM for 2 h, then EV-A71 MOI 10 for 6 h, RD cells (Fig 1C)
Procedure, shortened: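 RD cells were pretreated 2 h with the test compound (0–8 µM), then infected with EV-A71 at MOI 10 for 6 h. Cells were PBS-washed, scraped and pelleted. Cytoplasmic extract was taken on ice as the supernatant after 16,000 xg for 5 min. Nuclear extract was the supernatant after 16,000 xg for 10 min at 4°C. Both were analysed by western blot, with Lamin B1 as nuclear and GAPDH as cytosolic control.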

EV-A71 [3] = experiment: Viral RNA by RT-qPCR; details: HEK 293T cells, 8 μM SB203580 2 h before EV-A71 infection for 9 h (Fig 6C)
EV-A71 [4] = experiment: Virus titration; details: RD cells, peptide 25 μM for 2 h, EV-A71 MOI 0.1 for 24 h (Fig S8G)
Procedure, shortened: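 RD cells were pretreated 2 h with the test peptide, then infected with EV-A71. Supernatants were serially diluted 10-fold and added in quintuplicate to RD cells seeded 24 h earlier. TCID50 was calculated by the Kärber method after 120 h of infection.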

RD cells = experiment: CCK-8 assay; details: peptide treatment for 2 days, CCK-8 (Fig S7B)
Procedure, shortened: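 RD cells were seeded at 1 × 10^4/well and held 1 day at 5% CO2. They were then exposed to the test peptide for 2 days. CCK-8 reagent was added with medium and incubated 1 h at 37°C, and OD was read at 450 nm.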

EV-A71 VP1 = EV-A71 VP1 protein level by western blot with densitometry; details: RD cells, peptide for 2 h, EV-A71 MOI 1 for 9 h (Fig S8E)
Procedure, shortened: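 RD cells were pretreated 2 h with the test peptide, then infected with EV-A71 (SHZH98 strain). Lysis was in NP-40 buffer, with protein measured by Bradford assay. 20 μg protein was run on 12% SDS-PAGE and transferred to PVDF. HRP secondary antibodies were applied for 1 h, with chemiluminescent detection. VP1 bands were quantified by densitometry against the respective untreated control.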

Row | Molecule | Hsp27 phosphorylation level at Ser15 and Ser82 (Hsp27 phosphorylation) | nuclear Hsp27 level upon EV-A71 infection ([1]; 2 µM for 2 h, then EV-A71 MOI 40 for 6 h, RD cells (Fig 1B)) | nuclear relocation of Hsp27 upon EV-A71 infection ([1]; 4 µM for 2 h, then EV-A71 MOI 40 for 6 h, RD cells (Fig 1B)) | cytosol translocation of hnRNP A1 (nuclear/cytosol fraction) [2] | nuclear translocation of Hsp27 (nuclear/cytosol fraction) [2] | effect on viral RNA level in Hsp27 S78A- and Hsp27 S78D-expressing cells (EV-A71 [3]) | redistribution of Hsp27 and hnRNP A1 in EV-A71-infected RD cells [1] | effect on viral titre (in words) (EV-A71 [4]) | CC50 (in words) (RD cells) | effect on VP1 level (in words) (EV-A71 VP1)
1 | C[S+]([O-])c1ccc(-c2nc(-c3ccncc3)c(-c3ccc(F)cc3)[nH]2)cc1 (stereo not drawn) [SB203580] | slightly decreased | markedly reduced nuclear Hsp27 level | further blocked to an invisible level | inhibited the cytosol translocation of hnRNP A1 in a dose-dependent manner | suppress the nuclear translocation of Hsp27 in a dose-dependent manner | no obvious effects | – | – | – | –
2 | RKKRRQRRR-AYSRAAAAQLSS [S78-3A] | – | – | – | – | – | – | partially suppressed | only mildly decreased | high CC50 | –
3 | RKKRRQRRR-YSREANQPKPSPKRESGEE [NC] | – | – | – | – | – | – | did not affect | – | high CC50 | no effect

Source: article PMC11212574 (Emerging Microbes & Infections, 2024)
